Compound activity deposited in PubChem BioAssay by several laboratories.
CRFR2-BP antag: antagonists of CRF-BP/CRF-R2 complex, primary screen, cell-based, HEK293, calcium dye fluorescence, uHTS. inhibition, % at 11.8 µM. CRF-induced calcium fluorescence. 350,000 compounds, 0.59% hits;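 active = inhibition of the ligand-induced calcium signal above about 50% at the single tested concentration, limit read from the data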
CRFR2-BP ag: agonists of CRF-BP/CRF-R2 complex, primary screen, cell-based, HEK293, calcium dye fluorescence, uHTS. CRF-binding protein / CRF receptor 2 complex (human). calcium dye fluorescence (FLIPR); percent of saturating CRF peptide response. activation, % at 13.2 µM. 350,000 compounds, 0.46% hits;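 active = activation of at least 50%, plus an integration ratio under a set limit after plate pattern correction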
VIM-2 inhibitor: VIM-2 metallo-beta-lactamase inhibitors, primary screen, biochemical, epi-absorbance readout, Pseudomonas aeruginosa enzyme; 290,000 compounds, 0.89% hits; inhibition, % at 5.6 µM; purified VIM-2, nitrocefin hydrolysis, epi-absorbance fluorescence;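 active = inhibition above the mean of all tested compounds plus 3 SD, cutoff set per screening run, cut at about 7.5% in these data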;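 note: red hydrolysis product quenches plate fluorescence so inhibitors raise well fluorescence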
IMP-1 inhibitor: IMP-1 metallo-beta-lactamase inhibitors, primary screen, biochemical, epi-absorbance readout, Pseudomonas aeruginosa enzyme; metallo-beta-lactamase IMP-1 (Pseudomonas aeruginosa); purified IMP-1, nitrocefin hydrolysis, epi-absorbance fluorescence; 290,000 compounds, 0.45% hits; AID 1556, 2009; inhibition, % at 5.6 µM;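 active = inhibition above the mean plus 3 SD of all compounds in the same screening run, cut at about 4.5% in these data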
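System: purified IMP-1; amount: IMP-1 0.2 nM before substrate addition; compound: single dose, 5.6 µM; times: 25 °C, 15 min preincubation, 25 min reaction; signal: Epi-absorbance via hydrolysed-nitrocefin quenching of white-plate fluorescence, 480/530 nm, EDTA stop; benchmarks: DMSO with and without IMP-1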
zfTRPN1 agonist: zebrafish TRPN1 channel agonists, primary screen, cell-based, HEK293, calcium fluorescence; transient receptor potential cation channel N1 (TRPN1/NompC), Danio rerio; activation, % at 3 µM; 220,000 compounds, 0.18% hits; HEK293 zebrafish TRPN1-YFP, Fluo-8 calcium fluorescence; 100% = response to 87 µM carbachol;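 active = activation above its plate's cutoff, the mean activation of test wells on that plate plus 3 SD, cut at about 19% in these data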
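Material – zebrafish TRPN1-YFP in HEK293 cells · Doses – 3 µM single point · Schedule – dye 1 h 37 °C plus 30 min RT · Signal – Fluo-8 calcium fluorescence, excitation 470-495 nm, emission 515-575 nm · Read-out – % activation versus carbachol response · Control set – carbachol high, DMSO low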
TRPML3 ag: human TRPML3 channel agonists, primary screen, cell-based, HEK293 TRPML3-YFP, Fluo-8 calcium fluorescence, 3 µM; Mucolipin-3 (Homo sapiens), Q8TDD5; 100% = the carbachol control signal; activation, % at 3 µM; 220,000 compounds, 0.29% hits;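 active = activation above its plate's cutoff, the mean activation of the plate's test wells plus 3 SD, cut at about 12% in these data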
Target sequence (Q8TDD5 whole entry, looked up): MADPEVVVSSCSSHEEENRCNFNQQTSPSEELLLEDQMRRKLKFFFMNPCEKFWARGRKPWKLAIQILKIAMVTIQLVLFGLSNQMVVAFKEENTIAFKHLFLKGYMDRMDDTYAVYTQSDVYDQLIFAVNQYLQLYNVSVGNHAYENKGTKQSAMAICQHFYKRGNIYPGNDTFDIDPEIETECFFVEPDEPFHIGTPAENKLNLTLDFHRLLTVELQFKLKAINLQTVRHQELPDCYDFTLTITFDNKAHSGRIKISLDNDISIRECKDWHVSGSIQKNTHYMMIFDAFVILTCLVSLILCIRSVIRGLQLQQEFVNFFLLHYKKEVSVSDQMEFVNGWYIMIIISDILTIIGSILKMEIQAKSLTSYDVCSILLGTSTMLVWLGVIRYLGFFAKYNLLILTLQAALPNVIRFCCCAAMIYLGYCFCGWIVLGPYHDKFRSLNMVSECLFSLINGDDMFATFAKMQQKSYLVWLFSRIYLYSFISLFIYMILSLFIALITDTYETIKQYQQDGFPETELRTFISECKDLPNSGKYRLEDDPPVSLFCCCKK
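system = HEK293 cells stably carrying human TRPML3-YFP | doses = one concentration, 3 µM nominal, 0.3% DMSO | timing = dye loading 1 h 37 °C then 30 min ambient, 125 s read | detection = Fluo-8 calcium dye fluorescence, ex 470-495, em 515-575 nm | benchmarks = high control carbachol 87 µM, low control DMSO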
Hits are given with their value; i = inactive; nt = no result shown. Rows were chosen to be rich in hits. Some 2.1% of all compounds tested hit in one or more screens of this group.

SMILES	CRFR2-BP antag	CRFR2-BP ag	VIM-2 inhibitor	IMP-1 inhibitor	zfTRPN1 agonist	TRPML3 ag
CC(C)[C@H](NC(=O)c1ccccc1Cl)C(=O)OCc1cc([N+](=O)[O-])cc2c1OCOC2	i	i	i	i	i	i
O=C(NCc1ccc2c(c1)OCO2)c1c(F)c(F)c(F)c(F)c1F	61	i	i	i	i	i
O=C(OCC(=O)N1CCN(C(=O)c2ccco2)CC1)c1cc(-c2ccccc2)nc2ccccc12	i	i	11.3	i	i	i
Cc1c(Cc2ccccc2)c(=O)oc2c(CN(C)C)c(O)c(Cl)cc12	i	i	i	4.7	i	i
CC(C)(C)n1nnnc1C(c1ccc(F)cc1)N(Cc1ccc(F)cc1)Cc1ccco1 (centres undefined)	i	i	i	i	i	i
CCOC(=O)C1=C(O)c2ccccc2C(=O)/C1=C\c1ccc(C)cc1	i	111	i	i	i	i
O=C(N/N=C/c1ccc(O)cc1O)c1ccncc1	i	i	i	i	nt	nt
O=[N+]([O-])c1ccc(S(=O)(=O)NN=CCCc2ccccc2)cc1	i	i	nt	nt	nt	nt
O=C(O)c1ccccc1C(=O)Nc1cccc([N+](=O)[O-])c1	i	i	i	i	i	i
c1ccc(NC2=NCCN2CCC2CCCCC2)cc1	i	i	i	i	nt	nt
Cc1ccc(C(=O)NC(=S)NNC(=O)c2ccccc2)cc1	i	121	i	i	nt	nt
Cc1nnc2c3ccccc3c(Cl)nn12	i	i	i	i	i	i
Cc1cccc(NC(=O)COc2ccccc2)c1	i	i	i	i	i	i
O=C(Nc1ccc(-c2nc3ccc(NC(=O)c4cccs4)cc3[nH]2)cc1)c1cccs1	i	i	i	12	i	i
CC1CCCCN1C(=O)COC(=O)CNC(=O)c1ccc(Cl)cc1Cl (centres undefined)	i	i	nt	nt	nt	nt
COC(=O)N/N=C(\C)c1cccs1	112	i	i	i	i	i
CNc1nc(N(C)C)nc(N(C)C)n1	i	71.7	i	i	i	i
CC(OC(=O)c1ccc(-c2ccc(O)cc2)cc1)C(=O)NC1CCCCC1C (centres undefined)	60	i	nt	nt	nt	nt
CC(Sc1nnc(-c2ccco2)n1C)C(=O)N1C(C)CCCC1C (centres undefined)	i	i	i	i	nt	nt
O=C(O)c1ccc2nc(-c3ccccc3)c(-c3ccccc3)nc2c1	i	i	i	i	i	i
CC(C)CC1C(=O)N(Cc2cn(CC3CCCCC3)nn2)CCS(=O)(=O)N1Cc1ccc(-c2cccc(CO)c2)cc1 (centres undefined)	i	i	nt	nt	nt	nt
COc1ccc(C(=O)Nn2c(SCC(=O)NC3CCCCC3)nc3ccccc3c2=O)cc1	75	i	i	i	i	i
CCCCCCCCNCCS(=O)(=O)NCc1ccc(OC)cc1	i	i	nt	nt	nt	nt
COc1ccc(-c2cc(C(F)(F)F)n3nc(C(=O)N4CCCC4)cc3n2)cc1	i	i	i	i	i	i
COc1cc(CCc2ccccc2)c(C(=O)O)c(O)c1C/C=C(/C)CCC=C(C)C	72.0	i	nt	nt	nt	nt
SMILES	CRFR2-BP antag	CRFR2-BP ag	VIM-2 inhibitor	IMP-1 inhibitor	zfTRPN1 agonist	TRPML3 ag
O=C(c1ccc2c(=O)n(Cc3ccco3)c(=S)[nH]c2c1)N1CCN(Cc2ccccc2)CC1	i	i	i	i	i	i
CCOC(=O)CC(=O)CSc1nc(-c2cccnc2)cc(C)c1C#N	i	i	i	i	i	i
COc1ccc(C(=O)NCc2ncccc2C)cc1OC1CCN(C(C)=O)CC1	i	i	i	i	nt	nt
N#C/C(=C(/O)COc1ccc(Cl)cc1)c1nc2ccccc2s1	72	70	i	i	i	i
Cc1cccn2c(=O)c3cc(C(=O)NCc4ccco4)c(=N)n(C4CCCC4)c3nc12	i	i	8.2	i	nt	nt
CN(c1ccccc1)S(=O)(=O)c1ccc2c(c1)oc(=O)n2C	59	i	i	i	nt	nt
CCCCc1ccc(NC(=S)Nc2cccnc2)cc1	53	i	i	i	i	i
C/C(=N/NC(=O)CN1CCN(S(=O)(=O)c2ccc(C)cc2)CC1)c1cccc(O)c1	i	i	i	i	i	i
COc1cccc(CN2CCC(C(=O)N3CCC(C)CC3)CC2)c1	i	i	i	i	i	i
